Most compounds without a hit are left out; they make up all but 2.5% or so of the library.
Rin1 Abl inh – inhibitors of Rin1-Abl protein binding, primary screen, biochemical, TR-FRET; inhibition, % at 7.35 µM; 360,000 compounds, 0.4% hits; in the data active means inhibition above about 5%, passing the limit was not always enough
MBD2 inh – inhibitors of MBD2 binding to methylated DNA, primary screen, biochemical, TR-FRET, DNA-binding domain, human | MBD2 binding to methylated oligonucleotide | inhibition, % at 4.4 µM | 370,000 compounds, 0.31% hits; in the data active means inhibition above about 13%
Target sequence (Q9UBB5 whole entry, looked up, the tested form may be a part): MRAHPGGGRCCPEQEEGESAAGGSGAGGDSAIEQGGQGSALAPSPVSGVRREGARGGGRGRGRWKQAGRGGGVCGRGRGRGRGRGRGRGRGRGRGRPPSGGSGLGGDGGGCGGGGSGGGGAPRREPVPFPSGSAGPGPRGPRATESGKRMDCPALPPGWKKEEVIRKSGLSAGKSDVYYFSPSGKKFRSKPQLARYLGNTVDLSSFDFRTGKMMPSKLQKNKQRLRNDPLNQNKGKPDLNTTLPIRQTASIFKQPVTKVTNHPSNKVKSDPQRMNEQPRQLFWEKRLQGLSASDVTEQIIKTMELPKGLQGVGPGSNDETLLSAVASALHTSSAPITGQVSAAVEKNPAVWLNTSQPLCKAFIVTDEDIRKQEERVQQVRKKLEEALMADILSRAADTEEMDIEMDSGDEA
ABHD5-PLIN5 inh – ABHD5-PLIN5 interaction inhibitors, primary screen, cell lysate, split luciferase complementation, luminescence; Perilipin-5 (Homo sapiens) + 1-acylglycerol-3-phosphate O-acyltransferase ABHD5 (Homo …; Split G. princeps luciferase complementation, 4 h; inhibition, % at 4 µM; 360,000 compounds, 0.78% hits; AID 602281, 2012;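 active means inhibition above the mean inhibition across every tested compound plus 3 SD, cut at about 22% in these data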;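 further: 0% = DMSO only wells and the 100% control is not disclosed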
Arrestin-AP2 inh – inhibitors of beta-arrestin/AP2 binding, primary screen, biochemical, GPCR trafficking, flow cytometry | inhibition, % at 10 µM | 340,000 compounds, 0.31% hits | FITC-arrestin peptide / GST-AP2 beads; AP2 beta2 appendage carries R879A mutation;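 active means inhibition above a set limit, near 3 SD of compounds lacking own fluorescence, cut at about 54% in these data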;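 further: plate controls were DMSO wells for no effect and 5 µM unlabelled arrestin peptide for full effect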
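Material – GST-tagged AP2 beta2-adaptin appendage (R879A) on 4 µm glutathione beads · Probe or stimulus – fluorescein-tagged arrestin peptide at 50 nM final · Timing – 12 min plus 1 h, RT · Detection – bead flow cytometry, FITC channel · Read-out basis – inhibition as reduced fluorescein signal on beads, percent · Medium – PBS plus Tween 20 (0.05%) and BSA (0.1%)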
Beta2AR agonist – beta2AR agonists driving receptor internalization, primary screen, cell-based, FAP fluorogen, flow cytometry | Beta-2 adrenergic receptor (Homo sapiens), P07550 | Am2.2-beta2AR cells | response, % (no concentration beside the values) | 340,000 compounds, 0.43% hits | AID 504454, 2011;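 active means response above a set limit, near 3 SD of response in nonfluorescent compounds, cut at about 42% in these data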
UHRF1 MBD2 ctr – UHRF1 methylated DNA binding inhibitors, primary screen, counter-screen for MBD2 inhibitor project, biochemical, TR-FRET, human UHRF1, single concentration. 370,000 compounds, 0.75% hits. inhibition, % at 4.4 µM. AID 687016, 2013. UHRF1 binding to methylated oligo; in the data active means inhibition above about 21%;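 further: UHRF1 SRA domain binding a hemimethylated CpG hairpin DNA probe; 0% = median of test compound wells and 100% = reference inhibitor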
Rin1 Abl conf – Rin1-Abl binding inhibitor retest, confirmation, biochemical, TR-FRET; purified proteins; inhibition, % at 7.35 µM; shares compounds with Rin1 Abl inh; 1,300 compounds, 49% hits
GFP quench – GFP fluorescence inhibitors and quenchers, artefact control for Rin1-Abl interaction inhibitor project, biochemical. inhibitors/quenchers counterscreen. AID 602125, 2011. 1,300 compounds, 8.5% hits. shares compounds with Rin1 Abl inh. inhibition, % at 6.75 µM;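 further: ABL1-eGFP fusion protein alone without its partner RIN1-SBP; 0% = protein with vehicle and 100% = wells lacking protein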
GFP quench DR – GFP fluorescence inhibitors and quenchers, dose response, artefact control for Rin1-Abl interaction inhibitor project, biochemical. GFP fluorescence interference/quenching counterscreen. 230 tested, under 10 active. shares compounds with Rin1 Abl inh. IC50, µM; call rule not given here;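 further: ABL1-eGFP fusion protein alone without its RIN1 binding partner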
Numbers without * were called inactive; . = no result given. Unless noted, no stated cut-off is given here; in the data, active means inhibition above about 6.5%; inactive means the rest.

SMILES | Rin1 Abl inh | MBD2 inh | ABHD5-PLIN5 inh | Arrestin-AP2 inh | Beta2AR agonist | UHRF1 MBD2 ctr | Rin1 Abl conf | GFP quench | others
CC(/C=N/n1c(-c2ccco2)n[nH]c1=S)=C\c1ccccc1 | 7.4* | 0 | 2 | 22 | 3 | -1 | -1 | 0
C=CCN1C(=O)[C@@H](CC(=O)NCC23CC4CC(CC(C4)C2)C3)[C@]2(C(=O)OCC)CCCCC/C=C/12 | . | 1 | . | . | . | 1 | . | .
COC(=O)C1CN(Cc2cn(CCOC(C)=O)nn2)CCS(=O)(=O)N1Cc1ccc(F)cc1 (stereo not drawn) | . | 9 | . | . | . | 14 | . | .
O=C(N/N=C\c1cccc([N+](=O)[O-])c1O)C1COc2ccccc2O1 (stereo not drawn) | -5 | -10 | 5 | 36 | 4 | -6 | . | .
CCC[C@H]1[C@@H](NC(=O)c2cccc(C(F)(F)F)c2)CC[C@@]23CCCN2C(=O)CCC[C@@H]13 | . | 3 | . | . | . | 1 | . | .
CC(C)N=c1scc(-c2cccs2)n1/N=C/c1ccc(O)c(O)c1O | 14* | -2 | -23 | 18 | 10 | -2 | 12* | 2
O=C(NN=Cc1ccc(O)c(O)c1)c1ccccc1 | 7 | . | 5 | . | . | . | . | .
COc1ccccc1N1CCN(C2=CC(=O)CCC2)CC1 | 0 | -2 | 21 | -8 | -5 | 1 | . | .
CC(=O)Nc1ccc(C(=O)N/N=C/c2ccc(F)cc2)cc1 | 10* | 1 | -1 | 10 | -7 | -2 | 3 | -1
CCOC(=O)[C@@]12CCC3=C1N(CCC3)C(=O)[C@H](CC(=O)NCCCOC)C2 | . | 7 | . | . | . | 5 | . | .
Cc1ccc(NS(=O)(=O)c2cc(OCC(N)=O)c(C)cc2Cl)cc1C | 12* | -2 | 13 | 5 | 3 | -1 | -1 | -1
Cc1ccc(CS(=O)(=O)Cc2ccc(C(=O)NCCCN3CC(C)CC(C)C3)o2)cc1 (stereo not drawn) | 4 | -7 | 5 | -4 | 6 | 0 | . | .
Cc1cccc(N=Nc2ccc(O)c3ncccc23)c1 | 6.9* | -4 | -2 | 4 | 9 | -4 | 6.5* | 4
COC(=O)c1ccc2nc(-c3ccc(F)cc3)c(Cc3ccccc3C(F)(F)F)n2c1 | . | -2 | -4 | . | . | 5 | . | .
CN(CCc1ccccc1)C(=O)c1ccc(NC(=O)Cc2ccc(NC(=O)C3CCN(C(=O)C4CCCCC4)CC3)cc2)cc1 | 31* | 4 | -1 | -3 | 2 | 1 | 30* | 1 | GFP quench DR=>68
Oc1ccc(/C=N/N=C(c2ccccc2)c2ccccc2)c(O)c1O | 21* | -5 | -10 | 34 | 4 | -1 | 41* | 16*
COc1ccc(-n2c(SCC(=O)N/N=C(/C)c3cccc(O)c3)nc3ccccc3c2=O)cc1 | . | -3 | . | . | . | 1 | . | .
Cc1oc2nc(SCCCC(=O)NCCO)nc(N)c2c1C | 36* | 1 | -2 | 0 | -1 | 1 | 42* | 1 | GFP quench DR=>68
Cc1ccc(-c2cc(C(=O)NN=Cc3ccc(-c4ccccc4)cc3)[nH]n2)cc1 | . | 1 | . | . | . | -1 | . | .
Cc1cc(C(=O)NCc2cccnc2)cs1 | -2 | . | 3 | -1 | 7 | . | . | .
CN1CCc2cccc3c2[C@@H]1Cc1ccc(O)c(O)c1-3 | 17* | . | -6 | 16 | -3 | . | 12* | 13*
Cc1nc2cc(N3CCCCC3)c(NC(=O)c3ccncc3)cc2c(=O)n1Cc1ccccc1 | 1 | -7 | 2 | -4 | 4 | 1 | . | .
CCc1nnc(NC(=O)CCC(=O)NC2CCCC2)s1 | -1 | 3 | -3 | -1 | 1 | 0 | . | .
CCN(CC)C(=O)Cn1nc(Cc2ccncc2)c2ccccc2c1=O | . | -1 | . | . | . | 0 | . | .
CCNS(=O)(=O)c1ccc(CCC(=O)O)cc1 | 8.8* | -3 | -10 | 12 | 8 | -1 | -1 | 1
SMILES | Rin1 Abl inh | MBD2 inh | ABHD5-PLIN5 inh | Arrestin-AP2 inh | Beta2AR agonist | UHRF1 MBD2 ctr | Rin1 Abl conf | GFP quench | others
O=C(COc1ccccc1C(=O)N/N=C\c1ccc(O)c(O)c1)N/N=C/c1ccc(O)c(O)c1 | 28* | . | 1 | 22 | 2 | . | 38* | 12*
O=C(Cc1ccc(NC2=NC3CS(=O)(=O)CC3S2)cc1)NCc1ccccc1Cl (stereo not drawn) | 16* | 5 | -2 | 17 | 5 | -1 | 16* | 0
Cc1ccc(Cn2cc(CN3CC(N4CCN(CCO)CC4)CS3(=O)=O)nn2)cc1 (stereo not drawn) | . | 8 | 0 | . | . | 18 | . | .
COc1ccc(S[C@]2(C(=O)N3CCOCC3)CC(=O)N(C(=O)CCc3ccccc3)[C@@H]2c2ccc(OC)cc2)cc1 | . | -5 | . | . | . | -2 | . | .
C=CCN1[C@H](C#N)[C@@H](c2ccccc2)[C@H]1CO | . | 5 | . | . | . | 0 | . | .
Cc1ccc(C(=O)C(C)N2C(=O)NC(C)(c3ccccc3)C2=O)cc1 (stereo not drawn) | 7.1* | -5 | 12 | 17 | 4 | -1 | -1 | 1
CCCn1c2ccccc2c2nnc(SCc3[nH]c(=O)[nH]c3C(=O)CCCCC(=O)OCC)nc21 | 52* | -4 | 4 | 6 | 6 | -4 | 56* | 0 | GFP quench DR=>68
Cc1c(Cl)cccc1NC(=O)c1cc(S(=O)(=O)N2CCOCC2)cn1C | 8.4* | -2 | -6 | -1 | 6 | -1 | -1 | -1
Cc1c(NC(=O)c2ccc(Cl)s2)c(=O)n(-c2ccccc2)n1C | 6.2* | 0 | -4 | 2 | -6 | 3 | -2 | 1
N#CCc1ccc(OC[C@@H](O)CN2CCC(C(O)(c3ccccc3)c3ccccc3)CC2)cc1 | . | -1 | . | . | . | 2 | . | .
CS(=O)(=O)N[C@@H]1C[C@@H]2O[C@H](CO)CC[C@@H]2O[C@@H]1CCc1ccc(/C=C/c2ccccc2)cc1 | . | 1 | . | . | . | 3 | . | .
